Screening data as filed in PubChem BioAssay.
Apaf-1 act: human Apaf-1 activation. O14727. Apaf-1 apoptosome caspase-3 activation, DEVD-Rh110 fluorescence; active compounds read low. activity change, negative = activation, % at 20 µM. 330,000 compounds, 0.31% hits;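 active means activity change at or below -40% at 20 µM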
Target sequence (O14727 whole entry, looked up): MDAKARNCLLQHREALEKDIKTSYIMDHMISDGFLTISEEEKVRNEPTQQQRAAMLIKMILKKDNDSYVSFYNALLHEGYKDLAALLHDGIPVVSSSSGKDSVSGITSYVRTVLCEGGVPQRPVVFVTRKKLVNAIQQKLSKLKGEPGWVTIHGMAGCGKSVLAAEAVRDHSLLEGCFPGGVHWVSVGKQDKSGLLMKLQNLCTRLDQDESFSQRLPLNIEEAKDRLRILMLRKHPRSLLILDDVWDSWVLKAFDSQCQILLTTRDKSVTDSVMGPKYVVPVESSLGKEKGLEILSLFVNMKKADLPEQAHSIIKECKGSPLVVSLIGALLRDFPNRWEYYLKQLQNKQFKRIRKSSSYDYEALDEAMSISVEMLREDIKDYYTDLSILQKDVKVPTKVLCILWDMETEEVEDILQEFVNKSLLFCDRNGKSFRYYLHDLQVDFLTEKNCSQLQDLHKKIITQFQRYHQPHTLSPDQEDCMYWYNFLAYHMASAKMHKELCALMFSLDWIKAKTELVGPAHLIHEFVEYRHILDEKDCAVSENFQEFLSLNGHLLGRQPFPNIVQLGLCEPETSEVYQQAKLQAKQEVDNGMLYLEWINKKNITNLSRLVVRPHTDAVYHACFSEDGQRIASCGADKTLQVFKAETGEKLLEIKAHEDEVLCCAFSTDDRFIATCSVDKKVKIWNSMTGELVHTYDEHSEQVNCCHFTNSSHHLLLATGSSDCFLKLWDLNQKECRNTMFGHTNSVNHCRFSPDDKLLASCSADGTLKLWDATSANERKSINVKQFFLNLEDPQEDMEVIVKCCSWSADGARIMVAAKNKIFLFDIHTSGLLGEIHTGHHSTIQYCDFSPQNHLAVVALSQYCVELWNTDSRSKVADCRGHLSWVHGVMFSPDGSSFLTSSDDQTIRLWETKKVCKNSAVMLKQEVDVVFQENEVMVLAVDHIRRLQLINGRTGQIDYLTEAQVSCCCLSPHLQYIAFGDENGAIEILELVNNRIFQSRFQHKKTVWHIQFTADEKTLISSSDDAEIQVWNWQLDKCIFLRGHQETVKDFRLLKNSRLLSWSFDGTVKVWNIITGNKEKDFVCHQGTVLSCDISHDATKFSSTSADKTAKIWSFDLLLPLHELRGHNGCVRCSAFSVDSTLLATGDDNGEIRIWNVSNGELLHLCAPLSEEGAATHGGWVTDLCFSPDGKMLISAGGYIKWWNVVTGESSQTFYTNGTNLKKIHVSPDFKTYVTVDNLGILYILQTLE
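System: Reconstituted apoptosome of Apaf-1, cytochrome c, caspase-9, procaspase-3 | Reagent: dATP, cytochrome c, and (Z-DEVD)2-Rh110 caspase-3 substrate | Times: 30 min compound preincubation and 50 min reaction, both room temperature | Detection: Caspase-3-released Rh110 fluorescence, 540 nm emission, 480 nm excitation | Measure: Caspase-3 activity via Apaf-1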
Rh110 interf act: interferes with Rh110 fluorescence, flagging false Apaf-1 activators; shares compounds with Apaf-1 act; Rh110 fluorescence interference, quenched caspase reaction, Ex480/Em540; fluorescence interference (activity change), % at 20 µM, hits read low; 980 tested, under 10 active; AID 504616;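 active means mean activity change at or below -40% when tested at 20 µM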
Apaf-1 act conf: Apaf-1 (human) activation, single-dose confirmed; 980 compounds, 5% hits; reconstituted apoptosome caspase-3 activity, DEVD-Rh110 fluorescence; active compounds read low; shares compounds with Apaf-1 act; activity change, negative = activation, % at 20 µM;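 active means mean activity change at or below -40%, meaning activation of 40% or more, at 20 µM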
Hits are given with their value; 0 = inactive; - = no result shown. Not all results are given here.

SMILES	Apaf-1 act	Rh110 interf act	Apaf-1 act conf
COc1cccc2c(=O)c3cccc(N)c3[nH]c12	0	-	-
CC1=NN(c2ccc(C(=O)O)c(N)c2)C(=O)C1	0	-	-
COc1ccc(C(CNC(=O)c2cccc(NS(=O)(=O)c3ccc(Br)cc3)c2)N(C)C)cc1 (stereo not given)	-143	0	0
COc1ccc(/C=C/C(=O)NC(=S)Nc2ccc(S(N)(=O)=O)cc2)cc1	-80	0	0
NS(=O)(=O)c1ccc(NC(=O)c2ccc3nccnc3c2)cc1	-43.7	0	0
COc1ccc(N)c2c1OCCC2=O	0	-	-
CCOC(=O)N1CCN(C(=O)c2cccc(S(=O)(=O)Nc3ccc(OC)cc3)c2)CC1	0	-	-
CC(=O)N1CCN(c2ccc(NCc3ccc(-c4cccc(Cl)c4)o3)cc2)CC1	0	-	-
CCC(C)(C(=O)NC1CCCC1)N(C(=O)c1ccccn1)c1ccc(C)cc1 (stereo not given)	-78	0	0
O=C(c1ccccc1)N1CCCOC1c1ccccc1 (stereo not given)	-67.0	0	0
CC(=O)N=Cc1c(C)c(C#N)c(=O)n(C)c1O	0	-	-
O=C(Nc1ccc(-c2nc3ccc(NC(=O)c4cccs4)cc3[nH]2)cc1)c1cccs1	0	-	-
CC(C)N(Cc1cc2ccccc2[nH]c1=O)C(=O)C1CCCCC1	0	-	-
Cc1ccc(C(=O)c2c(C)oc3c2C(=O)C(=O)c2ccccc2-3)cc1	0	-	-
CCCn1nnc(NC(=O)c2ccc(-c3cccc(Cl)c3)o2)n1	-43.9	0	0
Cc1nnc(N=c2ssnc2Cl)o1	0	-	-
CCN(C(=S)Nc1cccnc1)c1cccc2ccccc12	0	-	-
CCn1c2ccccc2c2c3ncc4cccn4c3ccc21	0	-	-
Cc1ccccc1-n1c(C)nc2ccccc21	-75	0	0
COc1ccc(/C=C2/Sc3ccc(C(=O)NCCN4CCCCCC4)cc3NC2=O)cc1	0	-	-
Clc1ccccc1-c1nn2c(-c3ccncc3)nnc2s1	0	-	-
COc1ccc(C)cc1NC(=O)CN1C(=O)C2CC=CCC2C1=O (stereo not given)	-315	0	0
S=C(Nc1cccnc1)Nc1cccc2cnccc12	0	-	-
CC[C@H](C)Cc1cn([C@@H](CCCN=C(NC(=O)OC(C)(C)C)NC(=O)OC(C)(C)C)C(=O)NCCCCCCCCCCC(=O)N2CCN(C(=O)OC(C)(C)C)CC2)nn1	0	-	-
C#CCOCCOCCOCCNc1nc(N2CCN(C(=O)CCCCCCCCCCNC(=O)[C@H]([C@@H](C)CC)n3cc(CCCCN=C(N)N)nn3)CC2)nc(N2CCN(C(=O)CCCCCCCCCCNC(=O)[C@H](CCCN=C(N)N)n3cc(C[C@@H](C)CC)nn3)CC2)n1	0	-	-
SMILES	Apaf-1 act	Rh110 interf act	Apaf-1 act conf
O=c1[nH]nc(CNc2ccc(O)cc2)c2ccccc12	0	-	-
COc1ccc(CNC(=O)CNS(=O)(=O)c2ccc(Cl)cc2)cc1	-176.7	0	0
COc1ccc2nc(C)cc(N/N=C/c3ccccc3)c2c1	0	-	-
O=C(NNC(=O)C1CC1)c1ccccc1[N+](=O)[O-]	-59.9	0	0
CCN1CCc2c(sc(NC(=O)c3ccc4ccccc4c3)c2C(N)=O)C1	0	-	-
Cc1cc2cc(CNC(=O)c3ccc(S(=O)(=O)N4CCCCC4)cc3)ccc2n1C	0	-	-
Cc1cc2cc(CNC(=O)Nc3cccc(Cl)c3)ccc2n1C	0	-	-
O=C(Nc1ccccc1)Oc1ccc[nH]c1=O	0	-	-
CCOc1ccc(S(=O)(=O)N2CCc3ccccc3C2)cc1	-120	0	0
CCCN(CC(=O)Nc1ccccc1C)C(=O)COc1ccc2c(c1)CCC2	0	-	-
CN(c1ccccc1)S(=O)(=O)c1cccc(C(=O)NCc2ccccc2CN2CCCC2)c1	0	-	-
CCCCCCc1cc2cc(-c3nnc(-c4ccccc4OC)o3)c(=O)oc2cc1O	0	-	-
CC(C)(C)c1ccc(C(=O)NNC(=S)NCc2ccco2)cc1	-41	0	0
CCOCCCn1c(SCC(=O)Nc2cc(C(C)(C)C)nn2-c2ccccc2)nc2ccccc2c1=O	0	-	-
CCCCc1nc(N2CCN(C(=O)c3ccco3)CC2)c(C#N)c2c1CCCC2	0	-	-
N#Cc1c(N)n(CCNC(=O)c2ccc(Cl)cc2)c2nc3ccccc3nc12	0	-	-
O=C(Nc1ccccc1O)c1ccc2c(c1)C(=O)N(Cc1ccco1)C2=O	-93.2	0	0
COc1ccc(NC2=C(NCCO)C(=O)c3ccccc3C2=O)cc1	0	-	-
O=[N+]([O-])c1ccccc1-c1ccc(C(=S)N2CCCC2)o1	0	-	-
